# Test results: ChEMBL document CHEMBL1138845, “Design of non-nucleoside inhibitors of HIV-1 reverse transcriptase with improved drug resistance properties. 2” (J Med Chem, 2004)
# Test system: HeLa
# Experiment: Inhibitory concentration against human immunodeficiency virus type 1 (with V106A/Y181C resistant mutation) was determined in HeLa-CD4 MAGI assay
# Assay type: functional, cell-based
# Summary of the method: (§1)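 Tested against a panel of recombinant, isogenic HIV-1 viruses, wild type and NNRTI-resistant strains carrying engineered single or double RT mutations. The readout was IC50.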
row,Structure (SMILES),IC50 [nM]
1,CCCc1c(O)nc2ccc(Cl)cc2c1OC1CCCC1,> 2000
2,CCCc1c(O)nc2ccc(OC)cc2c1OC1CCCC1,> 2000
3,CCCc1c(O)nc2ccc(F)cc2c1OC#CC1CC1,380
4,CC(C)c1c(OC2CCCCC2)c2cc(Cl)ccc2[nH]c1=O,430
5,CCc1c(O)nc2ccc(F)cc2c1OCC1CCC1,> 2000
6,CCCc1c(O)nc2ccc(Cl)cc2c1OCC1CC1,> 2000
7,Cc1c(O)nc2ccc(F)cc2c1OCC1CCC1,> 2000

# Test system: Human immunodeficiency virus 1
# Experiment: Inhibitory concentration against wild type human immunodeficiency virus type 1 was determined by recombinant virus assay
# Assay type: functional, organism-based
# Summary of the method: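 Isogenic recombinant HIV-1 carrying wild-type RT, tested in parallel with a panel of NNRTI-resistant RT mutants built on the same background; activity reported as IC50.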
row,Structure (SMILES),IC50 [nM]
1,CCCc1c(O)nc2ccc(Cl)cc2c1OC1CCCC1,60
2,CCCc1c(O)nc2ccc(OC)cc2c1OC1CCCC1,420
3,CCCc1c(O)nc2ccc(F)cc2c1OC#CC1CC1,66
4,CC(C)c1c(OC2CCCCC2)c2cc(Cl)ccc2[nH]c1=O,38
5,CCc1c(O)nc2ccc(F)cc2c1OCC1CCC1,89
6,CCCc1c(O)nc2ccc(Cl)cc2c1OCC1CC1,120
7,Cc1c(O)nc2ccc(F)cc2c1OCC1CCC1,610

# Test system: HeLa
# Experiment: Inhibitory concentration against human immunodeficiency virus type 1 (with V108I/Y181C resistant mutation) was determined in HeLa-CD4 MAGI assay
# Assay type: functional, cell-based
# Summary of the method: as §1
row,Structure (SMILES),IC50 [nM]
1,CCCc1c(O)nc2ccc(Cl)cc2c1OC1CCCC1,670
2,CCCc1c(O)nc2ccc(OC)cc2c1OC1CCCC1,> 2000
3,CCCc1c(O)nc2ccc(F)cc2c1OC#CC1CC1,370
4,CC(C)c1c(OC2CCCCC2)c2cc(Cl)ccc2[nH]c1=O,~800
5,CCc1c(O)nc2ccc(F)cc2c1OCC1CCC1,870
6,CCCc1c(O)nc2ccc(Cl)cc2c1OCC1CC1,1700
7,Cc1c(O)nc2ccc(F)cc2c1OCC1CCC1,> 2000

# Test system: HeLa
# Experiment: Inhibitory concentration against human immunodeficiency virus type 1 (with K103N/Y181C resistant mutation) was determined in HeLa-CD4 MAGI assay
# Assay type: functional, cell-based
# Summary of the method: as §1
row,Structure (SMILES),IC50 [nM]
1,CCCc1c(O)nc2ccc(Cl)cc2c1OC1CCCC1,> 2000
2,CCCc1c(O)nc2ccc(OC)cc2c1OC1CCCC1,> 2000
3,CCCc1c(O)nc2ccc(F)cc2c1OC#CC1CC1,1400
4,CC(C)c1c(OC2CCCCC2)c2cc(Cl)ccc2[nH]c1=O,> 2000
5,CCc1c(O)nc2ccc(F)cc2c1OCC1CCC1,> 2000
6,CCCc1c(O)nc2ccc(Cl)cc2c1OCC1CC1,> 2000
7,Cc1c(O)nc2ccc(F)cc2c1OCC1CCC1,> 2000

# Test system: MT4
# Experiment: Inhibitory concentration against wild type human immunodeficiency virus type 1 was determined by MT-4 assay
# Assay type: functional, cell-based
row,Structure (SMILES),IC50 [nM]
1,CCCc1c(O)nc2ccc(Cl)cc2c1OC1CCCC1,96
2,CCCc1c(O)nc2ccc(OC)cc2c1OC1CCCC1,1010
3,CCCc1c(O)nc2ccc(F)cc2c1OC#CC1CC1,72
4,CC(C)c1c(OC2CCCCC2)c2cc(Cl)ccc2[nH]c1=O,23
5,CCc1c(O)nc2ccc(F)cc2c1OCC1CCC1,39
6,CCCc1c(O)nc2ccc(Cl)cc2c1OCC1CC1,1100
7,Cc1c(O)nc2ccc(F)cc2c1OCC1CCC1,990

# Test system: HeLa
# Experiment: Inhibitory concentration against human immunodeficiency virus type 1 (with Y181C resistant mutation) was determined in HeLa-CD4 MAGI assay
# Assay type: functional, cell-based
# Summary of the method: as §1
row,Structure (SMILES),IC50 [nM]
1,CCCc1c(O)nc2ccc(Cl)cc2c1OC1CCCC1,> 2000
2,CCCc1c(O)nc2ccc(OC)cc2c1OC1CCCC1,710
3,CCCc1c(O)nc2ccc(F)cc2c1OC#CC1CC1,1
4,CC(C)c1c(OC2CCCCC2)c2cc(Cl)ccc2[nH]c1=O,1400
5,CCc1c(O)nc2ccc(F)cc2c1OCC1CCC1,390
6,CCCc1c(O)nc2ccc(Cl)cc2c1OCC1CC1,210
7,Cc1c(O)nc2ccc(F)cc2c1OCC1CCC1,> 2000

# Test system: HeLa
# Experiment: Inhibitory concentration against human immunodeficiency virus type 1 (with G190A resistant mutation) was determined in HeLa-CD4 MAGI assay
# Assay type: functional, cell-based
# Summary of the method: as §1
row,Structure (SMILES),IC50 [nM]
1,CCCc1c(O)nc2ccc(Cl)cc2c1OC1CCCC1,25
2,CCCc1c(O)nc2ccc(OC)cc2c1OC1CCCC1,710
3,CCCc1c(O)nc2ccc(F)cc2c1OC#CC1CC1,21
4,CC(C)c1c(OC2CCCCC2)c2cc(Cl)ccc2[nH]c1=O,27
5,CCc1c(O)nc2ccc(F)cc2c1OCC1CCC1,110
6,CCCc1c(O)nc2ccc(Cl)cc2c1OCC1CC1,49
7,Cc1c(O)nc2ccc(F)cc2c1OCC1CCC1,250

# Test system: MT4
# Experiment: Ratio of cytotoxic concentration to that of inhibitory concentration as selectivity index was determined by MT-4 assay
# Assay type: functional, Homo sapiens
# Summary of the method: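 Index is the IC50 in uninfected MT4 cells divided by the antiviral IC50 in MT4 cells infected with wild-type HIV-1 or the nevirapine-resistant strain carrying RT mutation Y181C.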
row,Structure (SMILES),Ratio
1,CCCc1c(O)nc2ccc(Cl)cc2c1OC1CCCC1,>40000
2,CCCc1c(O)nc2ccc(OC)cc2c1OC1CCCC1,>40000
3,CCCc1c(O)nc2ccc(F)cc2c1OC#CC1CC1,>8000
4,CC(C)c1c(OC2CCCCC2)c2cc(Cl)ccc2[nH]c1=O,>40000
5,CCc1c(O)nc2ccc(F)cc2c1OCC1CCC1,>8000
6,CCCc1c(O)nc2ccc(Cl)cc2c1OCC1CC1,>40000
7,Cc1c(O)nc2ccc(F)cc2c1OCC1CCC1,>8000

# Test system: HeLa
# Experiment: Inhibitory concentration against human immunodeficiency virus type 1 (with K103N/V108I resistant mutation) was determined in HeLa-CD4 MAGI assay
# Assay type: functional, cell-based
# Summary of the method: as §1
row,Structure (SMILES),IC50 [nM]
1,CCCc1c(O)nc2ccc(Cl)cc2c1OC1CCCC1,> 2000
2,CCCc1c(O)nc2ccc(OC)cc2c1OC1CCCC1,> 2000
3,CCCc1c(O)nc2ccc(F)cc2c1OC#CC1CC1,> 2000
4,CC(C)c1c(OC2CCCCC2)c2cc(Cl)ccc2[nH]c1=O,> 2000
5,CCc1c(O)nc2ccc(F)cc2c1OCC1CCC1,> 2000
6,CCCc1c(O)nc2ccc(Cl)cc2c1OCC1CC1,> 2000
7,Cc1c(O)nc2ccc(F)cc2c1OCC1CCC1,> 2000

# Test system: MT4
# Experiment: Inhibitory concentration against nevirapine resistant strain (with Y181C mutation in HIV-1 RT gene) of human immunodeficiency virus type 1 was determined by MT-4 assay
# Assay type: functional, cell-based
row,Structure (SMILES),IC50 [nM]
1,CCCc1c(O)nc2ccc(Cl)cc2c1OC1CCCC1,1700
2,CCCc1c(O)nc2ccc(OC)cc2c1OC1CCCC1,24000
3,CCCc1c(O)nc2ccc(F)cc2c1OC#CC1CC1,81
4,CC(C)c1c(OC2CCCCC2)c2cc(Cl)ccc2[nH]c1=O,360
5,CCc1c(O)nc2ccc(F)cc2c1OCC1CCC1,230
6,CCCc1c(O)nc2ccc(Cl)cc2c1OCC1CC1,8300
7,Cc1c(O)nc2ccc(F)cc2c1OCC1CCC1,3900

# Test system: HeLa
# Experiment: Inhibitory concentration against human immunodeficiency virus type 1 (with V108I resistant mutation) was determined in HeLa-CD4 MAGI assay
# Assay type: functional, cell-based
# Summary of the method: as §1
row,Structure (SMILES),IC50 [nM]
1,CCCc1c(O)nc2ccc(Cl)cc2c1OC1CCCC1,200
2,CCCc1c(O)nc2ccc(OC)cc2c1OC1CCCC1,540
3,CCCc1c(O)nc2ccc(F)cc2c1OC#CC1CC1,160
4,CC(C)c1c(OC2CCCCC2)c2cc(Cl)ccc2[nH]c1=O,110
5,CCc1c(O)nc2ccc(F)cc2c1OCC1CCC1,250
6,CCCc1c(O)nc2ccc(Cl)cc2c1OCC1CC1,200
7,Cc1c(O)nc2ccc(F)cc2c1OCC1CCC1,1700

# Test system: HeLa
# Experiment: Inhibitory concentration against human immunodeficiency virus type 1 (with V106A resistant mutation) was determined in HeLa-CD4 MAGI assay
# Assay type: functional, cell-based
# Summary of the method: as §1
row,Structure (SMILES),IC50 [nM]
1,CCCc1c(O)nc2ccc(Cl)cc2c1OC1CCCC1,270
2,CCCc1c(O)nc2ccc(OC)cc2c1OC1CCCC1,> 2000
3,CCCc1c(O)nc2ccc(F)cc2c1OC#CC1CC1,440
4,CC(C)c1c(OC2CCCCC2)c2cc(Cl)ccc2[nH]c1=O,1100
5,CCc1c(O)nc2ccc(F)cc2c1OCC1CCC1,1700
6,CCCc1c(O)nc2ccc(Cl)cc2c1OCC1CC1,630
7,Cc1c(O)nc2ccc(F)cc2c1OCC1CCC1,> 2000

# Test system: HeLa
# Experiment: Inhibitory concentration against human immunodeficiency virus type 1 (with K103N resistant mutation) was determined in HeLa-CD4 MAGI assay
# Assay type: functional, cell-based
# Summary of the method: as §1
row,Structure (SMILES),IC50 [nM]
1,CCCc1c(O)nc2ccc(Cl)cc2c1OC1CCCC1,> 2000
2,CCCc1c(O)nc2ccc(OC)cc2c1OC1CCCC1,> 2000
3,CCCc1c(O)nc2ccc(F)cc2c1OC#CC1CC1,> 2000
4,CC(C)c1c(OC2CCCCC2)c2cc(Cl)ccc2[nH]c1=O,170
5,CCc1c(O)nc2ccc(F)cc2c1OCC1CCC1,270
6,CCCc1c(O)nc2ccc(Cl)cc2c1OCC1CC1,> 2000
7,Cc1c(O)nc2ccc(F)cc2c1OCC1CCC1,> 2000

# Test system: HeLa
# Experiment: Inhibitory concentration against human immunodeficiency virus type 1 (with Y188C resistant mutation) was determined in HeLa-CD4 MAGI assay
# Assay type: functional, cell-based
# Summary of the method: as §1
row,Structure (SMILES),IC50 [nM]
1,CCCc1c(O)nc2ccc(Cl)cc2c1OC1CCCC1,31
2,CCCc1c(O)nc2ccc(OC)cc2c1OC1CCCC1,160
3,CCCc1c(O)nc2ccc(F)cc2c1OC#CC1CC1,290
4,CC(C)c1c(OC2CCCCC2)c2cc(Cl)ccc2[nH]c1=O,12
5,CCc1c(O)nc2ccc(F)cc2c1OCC1CCC1,130
6,CCCc1c(O)nc2ccc(Cl)cc2c1OCC1CC1,89
7,Cc1c(O)nc2ccc(F)cc2c1OCC1CCC1,840

# Test system: HeLa
# Experiment: Inhibitory concentration against human immunodeficiency virus type 1 (with K103N/G190A resistant mutation) was determined in HeLa-CD4 MAGI assay
# Assay type: functional, cell-based
# Summary of the method: as §1
row,Structure (SMILES),IC50 [nM]
1,CCCc1c(O)nc2ccc(Cl)cc2c1OC1CCCC1,> 2000
2,CCCc1c(O)nc2ccc(OC)cc2c1OC1CCCC1,> 2000
3,CCCc1c(O)nc2ccc(F)cc2c1OC#CC1CC1,490
4,CC(C)c1c(OC2CCCCC2)c2cc(Cl)ccc2[nH]c1=O,190
5,CCc1c(O)nc2ccc(F)cc2c1OCC1CCC1,1100
6,CCCc1c(O)nc2ccc(Cl)cc2c1OCC1CC1,> 2000
7,Cc1c(O)nc2ccc(F)cc2c1OCC1CCC1,> 2000
